One series has as its system Candida parapsilosis. In words: Antifungal activity against Candida parapsilosis ATCC 22019 at 35 degC after 48 hrs by broth microdilution test. Format: functional. The following applies: Lodderomyces parapsilosis, ATCC 22019, 48 h. Summed up:
(§1)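 Broth microdilution per NCCLS M27-A2. Stocks in 100% DMSO, diluted in RPMI 1640 with 0.165 M MOPS at pH 7.0; final range 0.25–128 µg/mL. Inoculum 1000–5000 cells/mL from SDA subcultures. […] C. parapsilosis ATCC22019 served as QC strain.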

A short description of series [1]: Therapeutic index, ratio of CC50 for human U937 cells to MIC90 for Candida albicans ATCC 10261. It is filed as cell-based, U-937. Summed up: (§2)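 Therapeutic index calculated as CC50 in the given cell line divided by MIC90.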
For series [2], the system named is Arthrodermataceae. Nature of the series: Antifungal activity against dermatophytes at 28 degC after 7 days by broth microdilution test. Conditions: 168 h. Format: functional. In outline: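 Ten clinical isolates (two M. canis, five M. gypseum, three T. mentagrophytes) tested by NCCLS M38-A broth microdilution in MOPS-buffered RPMI 1640, pH 7.0, over 0.25–128 µg/mL. Conidial/hyphal suspension from PDA slants (28 °C, 7 days) adjusted to 65–70% transmittance at OD530, then diluted 1:50.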

Series [3] has as its system Candida albicans. In words: Antifungal activity against fluconazole-resistant Candida albicans isolated from oropharyngeal or vaginal disease patient after 48 hrs by broth microdilution test. Format: functional.
Series [4] relates to Arthrodermataceae. Nature of the series: Antifungal activity against dermatophytes at 28 degC after 48 to 96 hrs by broth microdilution test.
For series [5], the system named is Arthrodermataceae. In words: Antifungal activity against dermatophytes at 28 degC after 5 days by broth microdilution test.
The nature of series [6]: Therapeutic index, ratio of CC50 for human K562 cells to MIC90 for Candida albicans ATCC 10261. Format: cell-based. In outline:
as §2

A short description of series [7]: Cytotoxicity against human U937 cells assessed as reduction of cell viability after 24 hrs by MTT assay. Format: cell-based, U-937. Summed up:
(§3)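 U937 and K562 cells, from ATCC, plated at 5 × 10^4/mL in phenol-red-free RPMI-1640 with 20% FBS and penicillin/streptomycin. Compounds added 2 h later at 25–100 µg/mL, then 24 h at 37 °C. MTT at 1 mg/mL for 3 h, formazan dissolved in isopropanol with 0.1 N HCl, absorbance read at 570 nm. CC50 is the concentration reducing viability by 50% versus the drug-free control.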

Series [8] in a line: Cytotoxicity against human K562 cells after assessed as reduction of cell viability 24 hrs by MTT assay. It is filed as cell-based. In outline:
as §3

The test system of series [9] is Candida albicans. In words: Antifungal activity against fluconazole-sensitive Candida albicans Fe40 at 35 degC after 48 hrs by broth microdilution test. Format: functional. In outline: as §1
In series [10] the test system is Candida albicans. In words: Antifungal activity against Candida albicans ATCC 10261 at 35 degC after 48 hrs by broth microdilution test. It is filed as functional. Conditions: Candida albicans, ATCC 10261, 48 h. Summed up:
as §1

The test system of series [11] is Candida albicans. In words: Antifungal activity against Candida albicans ATCC 10261 at 35 degC after 48 to 96 hrs by broth microdilution test. It is filed as functional. Summed up:
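Minimal fungicidal concentration for Candida. […] MFC is the lowest concentration allowing fewer than two colonies (99% killing).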

SMILES strings stand for the structures. Converted amounts (≈) assume the structure as drawn.

As to `Cc1ccc(C(CCn2ccnc2)Oc2ccc(Cl)cc2)cc1` (stereo not given), the MFC was 8 µg/mL (≈ 24.5 µM) in the series on Candida parapsilosis (read-out: MFC); 25.6 µg/mL (≈ 78.3 µM) against Arthrodermataceae [5] (Arthrodermataceae); 12 µg/mL (≈ 36.7 µM) in the series on Candida albicans [11] (Candida albicans, ATCC 10261, read-out: MFC). The MIC with Candida parapsilosis (read-out: MIC) was 4 µg/mL (≈ 12.2 µM); in the series on Arthrodermataceae [2], 3.8 µg/mL (≈ 11.6 µM); in the series with Candida albicans [3], 3.6 µg/mL (≈ 11 µM); with Candida albicans [9], 2 µg/mL (≈ 6.12 µM); in the series with Candida albicans [10] (read-out: MIC), 2.4 µg/mL (≈ 7.34 µM). For the same compound, the figures for the selectivity ratio in series [1] and in [6] were 42 and 42.8, respectively. The MIC50 is 4 µg/mL (≈ 12.2 µM) against Arthrodermataceae [2] and 2 µg/mL (≈ 6.12 µM) in the series with Candida albicans [10] (read-out: MIC50). Besides, the MIC90 against Arthrodermataceae [2] and with Candida albicans [10] (read-out: MIC90) was 4 µg/mL (≈ 12.2 µM) each time. Moreover, the values for the MFC50 against Arthrodermataceae [4] and against Candida albicans [11] were 32 µg/mL (≈ 97.9 µM) and 8 µg/mL (≈ 24.5 µM), respectively. Also, the MFC90 is 32 µg/mL (≈ 97.9 µM) with Arthrodermataceae [5] and 16 µg/mL (≈ 49 µM) in the series with Candida albicans [11]. The values for the CC50 at 24 h in series [7] and in series [8] were 168 µM and 171 µM, respectively.

The values are drawn from ChEMBL document CHEMBL1157464, “1-[(3-Aryloxy-3-aryl)propyl]-1H-imidazoles, new imidazoles with potent activity against Candida albicans and dermatophytes. Synthesis, structure-activity relationship, and molecular modeling studies” (J Med Chem, 2008).
